# Source: PubChem
# Most compounds without a hit are left out; they make up all but 2.9% or so of the library.
# core dimer inh: blocks dimerization of HCV core protein; TR-FRET GST/Flag-core106 dimerization, 1536-well; inhibition, % at 5 µM; actives 0.33% (n = 300,000);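 active = inhibition above the mean of all tested compounds plus 3 SD, set per screening campaign, cut at about 45% in these data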
#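 Material: Tagged HCV core106 pair (GST and Flag) | Amount: GST-core106 13.5 nM, Flag-core106 17 nM | Medium: KF-containing HEPES buffer, pH 7.45, DTT, CHAPS, BSA | Reagent: Eu donor and XL665 acceptor anti-tag antibodies | Schedule: 4 h at 22.5 °C | Technique: Time-resolved FRET, ex 340 nm, em 617 and 671 nm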
# ABHD5-PLIN5 inh: ABHD5-PLIN5 protein interaction inhibition; Split G. princeps luciferase complementation, luminescence, 4 h; actives 0.78% (n = 360,000); inhibition, % at 4 µM; AID 602281; Q00G26+Q8WTS1;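 active = inhibition above the mean inhibition across every tested compound plus 3 SD, cut at about 22% in these data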;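 note: 0% = DMSO only wells and the 100% control is not disclosed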
# APOBEC3G inh: blocks human APOBEC3G single-stranded DNA deamination | recombinant A3G, ssDNA deamination FAM/TAMRA fluorescence | actives 0.28% (n = 330,000) | Q9HC16 | AID 493012 | inhibition, % at 20 µM;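 active = inhibition of at least 40% at 20 µM, with no more than 30% in the related APOBEC3A deaminase screen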;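 note: plate controls were DMSO wells with A3G for no effect and wells lacking A3G enzyme for full effect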
# NS3 helicase inh: HCV NS3 helicase inhibition | NS3 helicase DNA unwinding, Cy5 molecular beacon fluorescence | inhibition, % at 10.9 µM | actives 0.56% (n = 290,000);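 active = inhibition above the mean of all tested compounds plus 3 SD, set per campaign, cut at about 35% in these data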;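 note: 0% = DMSO wells and 100% = thioflavine S control wells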
#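 Assay system – hepatitis C virus NS3 helicase domain fragment enzyme · Buffer or medium – MOPS pH 6.5, MgCl2, DTT, Tween20, BSA · Reagent – Cy5/quencher beacon DNA duplex and ATP to start · Compound – single 10.9 µM dose · Timing – 1 h at 25 °C · Technique – Cy5 beacon fluorescence read at start and 1 h · Measure – % inhibition of unwinding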
# PRMT1 FP inh: PRMT1 (human) inhibition, primary screen; Q99873; AID 652257; inhibition, % at 2.79 µM; recombinant PRMT1, activity-based probe fluorescence polarization; actives 1.3% (n = 370,000);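 active = inhibition above about 21% made by adding two undisclosed values, limit read from the data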
# Target sequence (Q99873 whole entry, looked up): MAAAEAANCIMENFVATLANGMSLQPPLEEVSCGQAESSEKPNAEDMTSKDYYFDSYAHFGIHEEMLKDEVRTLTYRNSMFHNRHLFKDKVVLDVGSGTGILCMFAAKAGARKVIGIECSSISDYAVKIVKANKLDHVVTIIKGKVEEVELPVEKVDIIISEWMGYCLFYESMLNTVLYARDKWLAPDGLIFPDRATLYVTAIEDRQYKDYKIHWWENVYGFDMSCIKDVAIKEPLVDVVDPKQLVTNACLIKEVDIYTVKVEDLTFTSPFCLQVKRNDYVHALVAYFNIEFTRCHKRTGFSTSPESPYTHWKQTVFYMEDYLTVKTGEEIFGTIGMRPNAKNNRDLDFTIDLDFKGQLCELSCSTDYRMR
# APOBEC3A inh: blocks human APOBEC3A ssDNA deamination. actives 0.41% (n = 330,000). recombinant A3A, FAM/TAMRA ssDNA deamination fluorescence. P31941. AID 493011. inhibition, % at 20 µM;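 active = at least 40% inhibition at 20 µM here, with at most 30% in a related deaminase screen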;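 note: plate controls were A3A with DMSO for no effect and wells lacking A3A enzyme for full effect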
# Target sequence (P31941 whole entry, looked up): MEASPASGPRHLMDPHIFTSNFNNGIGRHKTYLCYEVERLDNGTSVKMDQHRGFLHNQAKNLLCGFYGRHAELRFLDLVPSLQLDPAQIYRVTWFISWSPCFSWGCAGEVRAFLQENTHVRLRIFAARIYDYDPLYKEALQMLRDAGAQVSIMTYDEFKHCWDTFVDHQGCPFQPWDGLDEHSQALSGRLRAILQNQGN
# PRMT1 inh conf: PRMT1 (human) inhibition, FP confirmation. actives 42% (n = 3,300). shares compounds with PRMT1 FP inh. inhibition, % at 2.79 µM. recombinant His-PRMT1, activity-based probe fluorescence polarization. AID 687036;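 active = mean inhibition across replicates above the hit cutoff derived for the earlier primary screen, cut at about 22% in these data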
# Active calls of the source: *; i = inactive; . = not tested or not shown.
SMILES,core dimer inh,ABHD5-PLIN5 inh,APOBEC3G inh,NS3 helicase inh,PRMT1 FP inh,APOBEC3A inh,PRMT1 inh conf
CCCC(C(=O)O)n1c(O)c(C=C2N=c3ccccc3=N2)sc1=S (centres undefined),-9,-6,-4,30,26*,4,3
COc1ccc2cc3c(N)c(C(=O)N4CCCC4)sc3nc2c1,-41,.,-6,0,41*,-6,0
COC(=O)C1(C)COP(=O)(Nc2ccc(OC)cc2)OC1 (centres undefined),.,5,.,.,3,.,.
CCOc1ccc(N2C(=O)CC(N3CCC(NC(=O)Nc4ccccc4)CC3)C2=O)cc1 (centres undefined),-1,1,-3,-6,64*,-6,6
COc1ccc(OC)c(-n2c(-c3cc(-c4ccc(F)cc4)n[nH]3)n[nH]c2=S)c1,8,-2,-2,-5,35*,-2,6
O=C(NCC(c1ccccc1)N1CCCC1)C1CCN(C(=O)Nc2ccccc2)CC1 (centres undefined),.,6,6,.,-1,-5,.
CC(C)c1nnc(SCC(=O)NCCC2=CCCCC2)n1N,2,-11,6,6,34*,3,39*
Cc1ccc(-c2nn(-c3cccc(F)c3)cc2CN(Cc2nccn2C)C(C)C)o1,2,9,-6,-52,41*,-5,1
CC(C)(C)OC(=O)N1CCC(c2cc(=O)n3[nH]cc(C(=O)Nc4ccc(F)c(Cl)c4)c3n2)CC1,5,-7,-1,25,-3,0,.
CNC(=O)C1C(=S)NC(N)=C(C#N)C1c1ccccc1 (centres undefined),0,-25,39,3,61*,-3,12
Cc1ccc(CN(C)C(=O)c2cc(COc3cccc(C(F)(F)F)c3)on2)o1,-3,9,3,22,37*,3,34*
CCc1nc2ccc(C(=O)N3CCN(c4ccccc4)CC3)cn2c1N(CCC(C)C)CCN(C)C,.,3,.,.,1,.,.
CCn1c(CCc2nc3ccccc3[nH]2)n[nH]c1=S,1,-4,19,4,-3,-2,.
O=C1NN(c2ccccc2)C(=O)/C1=C\c1ccc2c(c1)OCO2,10,-7,-4,31,-1,-7,.
COc1ccc(N2CSC3=C(C#N)C(c4cccc(OC)c4OC)CC(=O)N3C2)cc1 (centres undefined),6,-16,39,21,41*,-5,68*
CSc1cccc(N2C(=O)C3CCCN3C2=S)c1 (centres undefined),-1,-1,-4,-7,0,-3,.
O=C(O)c1ccc(-n2c(O)c(C=C3N=c4ccccc4=N3)sc2=S)cc1,-8,1,1,2,30*,2,21
CCN1/C(=C/C=C/C=C/C=C/c2sc3ccccc3[n+]2CC)Sc2ccccc21,28,7,14,-59,53*,15,23*
CC1(C)SC2C(C(=O)O)N=C(Cc3ccccc3)N2C1C(=O)O (centres undefined),.,-10,.,.,10,.,.
OC(CCCC(O)c1ccccc1)c1ccccc1 (centres undefined),.,3,.,.,-1,.,.
CC(=O)OCC1OC(n2ccc3ccccc32)C(OC(C)=O)C(OC(C)=O)C1OC(C)=O (centres undefined),-9,-2,-1,-1,0,14,.
CCOC(=S)SCC(=O)Nc1nccs1,1,1,-8,-2,46*,-3,13
Oc1c(CN2CCOCC2)cc(-c2ccccc2)cc1CN1CCOCC1,-1,2,-4,-8,-3,-1,.
CC(C)c1cc(C(=O)NCc2ccco2)no1,3,17,-5,0,8,10,.
Cc1c(Nc2cc(Cl)c3nonc3c2[N+](=O)[O-])c(=O)n(-c2ccccc2)n1C,.,21,-4,-8,59*,1,58*
SMILES,core dimer inh,ABHD5-PLIN5 inh,APOBEC3G inh,NS3 helicase inh,PRMT1 FP inh,APOBEC3A inh,PRMT1 inh conf
CN(C(=O)COc1ccccc1)c1nnc(-c2cccnc2)s1,9,1,-8,-3,0,-9,.
O=C(CO)c1c[nH]c2ccccc12,.,-2,.,.,0,.,.
Cc1ccc2sc(C)[n+](CCO)c2c1,0,-13,-1,-16,58*,-2,33*
CCOc1ccc(NS(=O)(=O)c2ccc(C(=O)N3CCCC(C)C3)cc2)cc1 (centres undefined),-2,-4,-2,.,2,1,.
Nc1sc2c(c1C(=O)c1ccccc1)CCCC2,19,-11,0,11,12,2,.
O=C(OCC#CCSc1nnc(-c2cccc3ccccc23)o1)c1ccc(F)cc1F,.,.,.,.,-3,.,.
O=C(COc1cccc(F)c1)Nc1nc(-c2cccnc2)cs1,.,14,0,.,3,2,.
Cc1cc(C)c2c(N)c(C(=O)C(C)(C)C)sc2n1,-6,-1,-8,-3,0,-2,.
O=C(c1ccncc1)N1CC[C@H]2[C@H](CCCN2Cc2ccccc2)C1,.,.,.,.,-2,.,.
C=CCNC(=O)c1ccsc1N,.,-8,.,.,27*,.,12
Cc1ccc(N2C(=O)c3ccccc3C2=O)cc1,0,-3,-6,-4,-2,-4,.
S=C(Nc1cccc(Cl)c1)OCCN1CCCC12CCC(c1ccccc1)CC2 (centres undefined),.,.,.,.,44*,.,58*
CN(C)CCNc1ccc(CO)c2sc3ccc(O)cc3c(=O)c12,.,-28,.,.,4,.,.
Cc1ccc(S(=O)(=O)SC/C=C/CSS(=O)(=O)c2ccc(C)cc2)cc1,.,2,.,.,87*,.,91*
CCc1ccc2[nH]c(=O)c(CN(CCN(C)C)C(=S)NCc3ccco3)cc2c1,-3,-5,-7,-54,33*,-6,2
CC(=O)Nc1ccc(SCCCC(=O)c2ccccc2)cc1,-8,-1,-1,-12,35*,-1,39*
O=C1C=CC(=O)N1,-4,18,5,.,78*,3,87*
Cc1nn(-c2ccccc2)c(Cl)c1/C=C1\SC(=S)N(CCCCCC(=O)O)C1=O,20,-1,3,23,-2,4,.
C=C1C(=O)O[C@H]2C[C@]3(C)C([C@@H](OC(=O)/C(C)=C/C)[C@H]12)[C@](C)(O)CC[C@H]3O (some centres undefined),2,12,-8,12,0,-4,.
COC(=O)C(CC(=O)c1ccc(C)cc1)n1nc(C)cc1C (centres undefined),-3,9,-4,2,9,-2,.
Oc1cc2ccccc2cc1-c1n[nH]c(=S)o1,12,-8,-2,28,26*,-2,36*
COC(=O)c1ccc(-n2c(C)ccc2-c2ccccc2)cc1,-1,5,-7,2,26*,-6,8
